Screening data deposited in PubChem by Broad Institute.
A1 apoptosis 2 = blocks A1, raising caspase activity. MEF A1-2A-BIM cells, caspase-Glo luminescence, 3 h; percent of clofoctol response, DMSO zero. caspase activation, % (concentration not given with the values). AID 2465. 24,000 tested, under 10 active; in the data active = caspase activation above about 5.9%; inconclusive = no clear call, values can overlap the other calls; inactive = below about 2.2%
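system = A1-2A-BIM-expressing MEF cells | quantity = 2500 MEF cells/well | dosing = 50 nL compound per well, pinned | schedule = overnight cell settling, then 3 h compound exposure, 37 °C | signal = luminescence from DEVD-luciferin Caspase-Glo reagent, 1:1 in 50 mM HEPES, 1 h RT | read-out = Caspase-3/7 activation, seen as rise in luminescence signal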
INS-1E ATP HTS = rescue of cytokine-induced death in INS-1E beta cells | AID 488910 | 20,000 tested, 0.1% active | protection from cytokine-induced ATP loss, % at 10 µM | INS-1E cytokine-induced death, ATP luminescence, 48 h; normalised: neutral wells 0, positive control 100;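 active = mean replicate protection from cytokine-induced ATP loss at least 50% and at least 75% of replicates each reaching 50%; inconclusive = meets only one of the two criteria, mean or replicate share; inactive = fails both the mean and replicate share criteria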
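Material: INS-1E rat cells; Quantity: 8000 cells/well; Buffer or medium: phenol-red-free RPMI with 5% fetal bovine serum; Probe or stimulus: cytokine cocktail of IFN-γ, TNF-α and IL-1β; Compound dosing: single test concentration per compound, delivered by pin transfer; Incubation: 48 h co-treatment, 10 min post-lysis read; Signal: CellTiter-Glo luminescence.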
T cruzi HTS = inhibitors of intracellular Trypanosoma cruzi | AID 651903 | activity score (inhibition), % at 5.01 µM | intracellular Trypanosoma cruzi in host cells, plate reader | 22,000 tested, 4.9% active; in the data active = activity score above about 55%; inconclusive = no clear call, values can overlap the other calls;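 also: parasites and compound incubated about four days before reading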
Each line names hits and unclear results; the compound was inactive in the other large screens. Many of the other results were omitted from the sample, so hits are more common in it than they were.

C[C@H](CO)N1C[C@H](C)[C@H](CN(C)Cc2ccc(-c3ccccc3)cc2)Oc2ccc(NC(=O)Nc3ccc(C(F)(F)F)cc3)cc2C1=O	none (no result: INS-1E ATP HTS)
C[C@@H]1CN([C@H](C)CO)C(=O)c2cccc(NC(=O)CCCCCC(=O)Nc3ccccc3N)c2O[C@@H]1CN(C)Cc1ccc(Oc2ccccc2)cc1	none
CC(/C=C/C(=O)NO)=C\c1ccccc1OCc1cn(-c2cccc(C(=O)N3CCN(c4ccccc4)CC3)c2)nn1	none (no result: INS-1E ATP HTS, T cruzi HTS)
O=C(CCCCCCC(=O)Nc1ccccc1O)N/N=C/c1cc(O)ccc1O	none (no result: A1 apoptosis 2)
O=C(CCCCC(=O)N/N=C/c1ccc(O)cc1)NO	none (no result: A1 apoptosis 2)
CN1C(=O)N[C@@H]2c3ccccc3O[C@@]1(CO)[C@@H]2COC(=O)c1ccccc1	none (no result: INS-1E ATP HTS, T cruzi HTS)
COc1ccc(O)c(/C=N/NC(=O)c2ccccn2)c1	none (no result: A1 apoptosis 2)
C[C@@H]1CN([C@@H](C)CO)C(=O)c2cc(NC(=O)Cc3cn(C)c4ccccc34)ccc2O[C@@H]1CN(C)C(=O)Nc1ccc(C(F)(F)F)cc1	none (no result: A1 apoptosis 2)
COc1cc2c(cc1OC)CN(C(=O)[C@@H]1[C@H]3C(=O)O[C@H](c4ccccc4)[C@H](c4ccccc4)N3[C@H](c3ccccc3OCCO)[C@@]13C(=O)Nc1ccccc13)CC2	none (no result: INS-1E ATP HTS, T cruzi HTS)
C[C@@H]1CCCCO[C@@H](CN(C)Cc2ccc(Cl)c(Cl)c2)[C@@H](C)CN([C@@H](C)CO)C(=O)c2cc(NS(=O)(=O)c3ccc(F)cc3)ccc2O1	none (no result: INS-1E ATP HTS, T cruzi HTS)
O=C(CCCCC(=O)N/N=C/c1ccc(O)cc1Br)NO	none (no result: INS-1E ATP HTS, T cruzi HTS)
CC(C)NC(=O)Nc1ccc2c(c1)CC(=O)N([C@H](C)CO)C[C@H](C)[C@H](CN(C)Cc1ccc(-c3ccccc3)cc1)O2	T cruzi HTS 67.3
C[C@H](CO)N1C[C@H](C)[C@H](CN(C)C(=O)NC2CCCCC2)Oc2ncc(C#Cc3ccc(C(F)(F)F)cc3)cc2C1=O	T cruzi HTS 88 (no result: A1 apoptosis 2)
O=C(CCCCCCC(=O)Nc1ccccc1O)N/N=C/c1ccccc1Br	none (no result: A1 apoptosis 2)
C[C@H]1CN([C@@H](C)CO)C(=O)Cc2cc(NC(=O)C3CCCCC3)ccc2O[C@@H]1CN(C)Cc1ccc2c(c1)OCO2	T cruzi HTS 66 (no result: A1 apoptosis 2)
C[C@H]1CN([C@@H](C)CO)C(=O)c2cccc(NC(=O)c3nc4ccccc4s3)c2O[C@@H]1CN(C)Cc1ccc(Cl)c(Cl)c1	T cruzi HTS 65
Cc1ccc(S(=O)(=O)Nc2ccc3c(c2)C(=O)N([C@@H](C)CO)C[C@@H](C)[C@@H](CN(C)Cc2ccc(C(F)(F)F)cc2)O3)cc1	none (no result: INS-1E ATP HTS)
COc1ccc(S(=O)(=O)Nc2ccc3c(c2)CC(=O)N([C@@H](C)CO)C[C@H](C)[C@H](CN(C)Cc2ccc(C(F)(F)F)cc2)O3)cc1	none
Cc1ccc(S(=O)(=O)N(C)C[C@@H]2Oc3c(NC(=O)Nc4ccc(C(F)(F)F)cc4)cccc3C(=O)N([C@@H](C)CO)C[C@@H]2C)cc1	none (no result: A1 apoptosis 2)
C[C@@H]1CN([C@H](C)CO)C(=O)Cc2cc(NC(=O)C3CCCCC3)ccc2O[C@@H]1CN(C)Cc1ccc(C(=O)Nc2ccccc2N)cc1	none (no result: A1 apoptosis 2)
C[C@H]1CN([C@@H](C)CO)C(=O)c2cc(NC(=O)Cc3cn(C)c4ccccc34)ccc2O[C@H]1CN(C)Cc1ccc(C(F)(F)F)cc1	T cruzi HTS 43 (no result: INS-1E ATP HTS)
C[C@H](CO)N1C[C@H](C)[C@H](CN(C)CC2CCCCC2)Oc2ccc(NC(=O)Nc3ccc(C(F)(F)F)cc3)cc2CC1=O	T cruzi HTS 60
O=C(NO)c1cccc(C(=O)N/N=C/c2cccc(OCCO)c2)c1	none
O=C(CCCCCC(=O)N/N=C/c1cccs1)NO	none (no result: INS-1E ATP HTS, T cruzi HTS)
C[C@@H]1CN([C@@H](C)CO)C(=O)c2cccc(NC(=O)c3ccncc3)c2O[C@H]1CN(C)C(=O)Nc1ccccc1	none
C[C@H]1CN([C@@H](C)CO)C(=O)Cc2cc(NC(=O)C3CCCCC3)ccc2O[C@H]1CN(C)Cc1ccc(Oc2ccccc2)cc1	none (no result: A1 apoptosis 2)
COc1ccc(NC(=O)Nc2cccc3c2O[C@@H](CN(C)Cc2ccc(C(=O)Nc4ccccc4N)cc2)[C@@H](C)CN([C@H](C)CO)C3=O)cc1	none (no result: INS-1E ATP HTS, T cruzi HTS)
C[C@@H]1CN([C@H](C)CO)C(=O)Cc2cc(NS(=O)(=O)c3cccs3)ccc2O[C@@H]1CN(C)S(=O)(=O)c1ccccc1	T cruzi HTS 59
CC(=O)O[C@@H]1[C@H](c2ccc(=O)oc2)C2[C@H](C)C[C@H]3[C@@H](CC[C@@H]4C[C@@H](O)CC[C@@]43C)[C@]23O[C@H]13 (stereo not given in full)	none (no result: INS-1E ATP HTS, T cruzi HTS)
O=C(CCCCCCC(=O)Nc1ccccc1O)N/N=C/c1ccc(O)c(O)c1O	none (no result: A1 apoptosis 2)
Cc1ccc(S(=O)(=O)Nc2ccc3c(c2)CC(=O)N([C@H](C)CO)C[C@@H](C)[C@H](CN(C)Cc2ccc(-c4ccccc4)cc2)O3)cc1	none
Cc1ccc(S(=O)(=O)Nc2ccc3c(c2)C(=O)N([C@H](C)CO)C[C@H](C)[C@@H](CN(C)Cc2ccc(C(F)(F)F)cc2)O3)cc1	T cruzi HTS 67
O=C(N/N=C/c1ccccc1Br)c1ccccn1	none
Cc1ccc(S(=O)(=O)Nc2ccc3c(c2)C(=O)N([C@H](C)CO)C[C@@H](C)[C@@H](CN(C)Cc2ccc(C(F)(F)F)cc2)O3)cc1	T cruzi HTS 60 (no result: A1 apoptosis 2)
C[C@H]1CN([C@@H](C)CO)C(=O)c2cc(NC(=O)Nc3cccc4ccccc34)ccc2O[C@@H]1CN(C)Cc1ccc(Oc2ccccc2)cc1	T cruzi HTS 81
C[C@@H]1CN([C@H](C)CO)C(=O)c2cccc(NC(=O)c3nc4ccccc4s3)c2O[C@H]1CN(C)Cc1ccc(C(=O)Nc2ccccc2N)cc1	T cruzi HTS 79.2 (no result: A1 apoptosis 2)
C[C@H](CO)N1C[C@H](C)[C@@H](CN(C)CC2CC2)Oc2c(NC(=O)CCCCCC(=O)Nc3ccccc3N)cccc2C1=O	T cruzi HTS 72.4
C[C@H](CO)N1C[C@H](C)[C@@H](CN(C)Cc2ccc(C(F)(F)F)cc2)Oc2c(NC(=O)c3ccncc3)cccc2C1=O	T cruzi HTS 83
O=C(N/N=C/c1ccccc1OCCO)c1ccccn1	none
C[C@@H]1CN([C@@H](C)CO)C(=O)c2cccc(NC(=O)c3ccc(-c4nccs4)cc3)c2O[C@@H]1CN(C)Cc1ccc(Cl)c(Cl)c1	none
COc1ccc(S(=O)(=O)Nc2ccc3c(c2)C(=O)N([C@H](C)CO)C[C@H](C)[C@@H](CN(C)Cc2ccc(C(F)(F)F)cc2)O3)cc1	T cruzi HTS 64
C[C@H](CO)N1C[C@H](C)[C@@H](CN(C)Cc2ccc(C(F)(F)F)cc2)Oc2ccc(NS(=O)(=O)c3ccc(F)cc3)cc2C1=O	T cruzi HTS 61 (no result: A1 apoptosis 2, INS-1E ATP HTS)
CC(C)(C)OC(=O)N1CCC[C@H]1/C=N/NC(=O)CCCCCC(=O)O	none (no result: A1 apoptosis 2)
C[C@H]1CN([C@@H](C)CO)C(=O)Cc2cc(NC(=O)Nc3ccc(F)cc3)ccc2O[C@@H]1CN(C)Cc1ccc(Cl)c(Cl)c1	T cruzi HTS inconclusive (no result: A1 apoptosis 2)
C[C@H](CO)N1C[C@H](C)[C@H](CN(C)Cc2ccc(C(F)(F)F)cc2)Oc2ccc(NC(=O)Cc3cn(C)c4ccccc34)cc2C1=O	none (no result: INS-1E ATP HTS)
C[C@H]1CN([C@@H](C)CO)C(=O)Cc2cc(NS(=O)(=O)c3cccs3)ccc2O[C@@H]1CN(C)S(=O)(=O)c1ccccc1	none
